Compound activity: PubChem BioAssay, The Scripps Research Institute Molecular Screening Center
This is a sample that favours compounds with a hit; in the whole collection about 2.3% have one here.
TAAR1 ag: human TAAR1 agonists, primary screen, Fluo-8 calcium fluorescence, CHO RD-HGA16 cells | Trace amine-associated receptor 1 (Homo sapiens), Q96RJ0 | vehicle wells 0%, saturating PEA agonist 100% | activation, % at 3 µM | hit rate 0.99% among 360,000;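 active means activation above the mean activation of all test compounds in the run plus 3 SD, cut at about 38% in these data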
Target sequence (Q96RJ0 whole entry, looked up): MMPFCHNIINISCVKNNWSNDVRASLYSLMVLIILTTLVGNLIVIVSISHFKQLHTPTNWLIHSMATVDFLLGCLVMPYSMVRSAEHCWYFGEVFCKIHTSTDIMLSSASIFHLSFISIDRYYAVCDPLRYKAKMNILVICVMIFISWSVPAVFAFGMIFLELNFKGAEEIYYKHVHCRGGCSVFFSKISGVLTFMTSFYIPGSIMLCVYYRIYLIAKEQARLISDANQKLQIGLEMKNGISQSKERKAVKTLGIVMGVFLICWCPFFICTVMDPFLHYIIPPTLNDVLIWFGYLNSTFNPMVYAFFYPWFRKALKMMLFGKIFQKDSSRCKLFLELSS
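System: CHO-derived RD-HGA16 cells with stable Gα16 and human TAAR1 / Times: 17-24 h plating, Fluo-8 75 min 37 °C, 30 min RT / Technique: calcium-sensitive Fluo-8 signal, excitation 470-495, emission 515-575 nm / Measure: % activation relative to PEA EC100 response / Benchmarks: DMSO and PEA EC100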
OXTR potentiator: human OXTR potentiators, primary screen, fluorescence, CHO-OTR cells, Fluo-8 calcium; Fluo-8 calcium fluorescence, potentiator mode; 0% = oxytocin EC15, 100% = EC100; Oxytocin receptor (Homo sapiens), P30559; activation, % at 3 µM; hit rate 0.061% among 320,000;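 active means activation above that plate's cutoff, the mean activation of tested compounds plus 3 SD, cut at about 6.6% in these data, passing the limit was not always enough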
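Material: CHO-OTR cells, human receptor; compound dosing: single dose, 3.0 µM nominal final compound concentration; schedule: 6 min compound pre-incubation at room temperature, 100 s kinetic read; measured by: kinetic Fluo-8 calcium fluorescence; read-out basis: % activation vs EC15 and EC100 oxytocin; controls: EC15 oxytocin alone as 0%, 75 nM oxytocin as 100%; replicates: singlicate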
TAAR1 antag: human TAAR1 antagonists, primary screen, Fluo-8 calcium fluorescence, CHO RD-HGA16 cells; inhibition, % at 3 µM; Trace amine-associated receptor 1 (Homo sapiens), Q96RJ0; hit rate 1.5% among 360,000; antagonist; AID 624466, 2012;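 active means inhibition above a per-plate cutoff, the mean inhibition of test compounds on that plate plus 3 SD, cut at about 49% in these data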
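System: CHO RD-HGA16 cells bearing hTAAR1. Reagent: EC80 β-phenethylamine stimulus. Schedule: seeding 17-24 h prior, 75-min 37 °C, 30-min RT dye loading. Signal: Fluo-8 intracellular calcium dye fluorescence, real-time kinetic reads. Read-out: % inhibition from peak post-agonist over basal fluorescence ratio. Benchmarks: vehicle wells and EC80 agonist wells. Replicates: n of 1.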
V1aR counter: agonists of human V1a receptor, primary screen, counter-screen for OXTR agonist project, fluorescence, CHO-V1R cells; Fluo-8 calcium fluorescence, agonist mode; 0% DMSO, 100% 3 nM vasopressin; activation, % at 3 µM; hit rate 0.25% among 320,000; AID 2797, 2010;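 active means activation above the mean activation of all tested compounds plus 3 SD, per screening run, cut at about 20% in these data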;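 further: signal is peak over basal fluorescence ratio across a 100 second FLIPR read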
Target sequence (P37288 whole entry, looked up): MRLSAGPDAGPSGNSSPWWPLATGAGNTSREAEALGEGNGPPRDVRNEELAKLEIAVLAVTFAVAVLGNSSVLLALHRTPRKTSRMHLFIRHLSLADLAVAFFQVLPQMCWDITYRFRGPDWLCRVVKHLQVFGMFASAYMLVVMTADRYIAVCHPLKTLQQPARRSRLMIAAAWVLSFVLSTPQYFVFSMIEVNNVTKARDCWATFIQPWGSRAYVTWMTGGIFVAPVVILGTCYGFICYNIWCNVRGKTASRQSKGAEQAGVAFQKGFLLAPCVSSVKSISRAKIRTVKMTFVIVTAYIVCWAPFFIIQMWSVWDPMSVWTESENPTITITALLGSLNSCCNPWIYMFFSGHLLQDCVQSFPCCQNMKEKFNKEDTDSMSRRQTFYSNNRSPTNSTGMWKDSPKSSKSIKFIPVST
OXTR ag: human OXTR agonists, primary screen, fluorescence, CHO-OTR cells, Fluo-8 calcium | AID 2435, 2010 | activation, % at 3 µM | Oxytocin receptor (Homo sapiens), P30559 | Fluo-8 calcium fluorescence; normalized: DMSO 0%, oxytocin 100% | hit rate 0.32% among 320,000;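 active means activation above the mean of all tested compounds plus 3 SD, cutoff set per screening run, cut at about 20% in these data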;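 further: peak over basal fluorescence ratio from a 100 s FLIPR kinetic read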
TAAR1 nonsel count: nonselective antagonists in TAAR1 counter-screen cells, counter-screen for hTAAR1 antagonist project, cell-based, fluorescence, calcium; shares compounds with TAAR1 antag; counterscreen cell line, antagonist mode; inhibition, % at 3 µM; hit rate 77% among 2,400; AID 651780, 2012; in the data active means inhibition above about 22%;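 further: CHO-Ga16 host cells stimulated with ATP at an EC80 level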
TAAR1 antag conf: human TAAR1 antagonists, retest of hits, confirmation, cell-based, fluorescence; shares compounds with TAAR1 antag; TAAR1-expressing cells, fluorescence antagonist read-out; AID 651785, 2012; hit rate 40% among 2,400; inhibition, % at 3 µM; in the data active means inhibition above about 49%;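 further: CHO-Ga16 host cells challenged with agonist PEA near its EC80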
Ga16 ag counter: calcium activation in Ga16-expressing cells, counter-screen for TAAR1 antagonist project, cell-based, fluorescence. agonist counterscreen. hit rate 18% among 2,400. activation, % at 3 µM. shares compounds with TAAR1 antag; in the data active means activation above about 12%
TAAR1 ag counter: TAAR1 activation by candidate antagonists – cell-based, fluorescence, counter-screen for TAAR1 antagonist project; shares compounds with TAAR1 antag; activation, % at 3 µM; AID 651955, 2012; hit rate 2% among 2,400; hTAAR1 cell line, agonist mode; in the data active means activation above about 37%;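 further: CHO cells stably expressing TAAR1 with calcium dye readout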
Numbers stand for hits; i = inactive; nt = no result shown.

SMILES	TAAR1 ag	OXTR potentiator	TAAR1 antag	V1aR counter	OXTR ag	TAAR1 nonsel count	TAAR1 antag conf	Ga16 ag counter	TAAR1 ag counter
CSc1ccc(S(=O)(=O)NCC(=O)OCC(=O)N(C)C2CCCCC2)cc1[N+](=O)[O-]	i	i	i	i	i	nt	nt	nt	nt
COc1ccc(-c2c(C)nc3c(-c4ccsc4)cnn3c2N)cc1	i	i	i	i	i	nt	nt	nt	nt
O=C(CSc1n[nH]c(-c2ccncc2)n1)Nc1ccc(Cl)cc1	i	i	i	i	i	nt	nt	nt	nt
O=C(COc1ccc(/C=N/NC(=O)c2ccncc2)cc1)Nc1cccc([N+](=O)[O-])c1	i	i	i	i	i	nt	nt	nt	nt
Cc1c(Cc2ccccc2)c(=O)oc2cc(OCC(=O)NCC(O)c3ccccc3)ccc12 (centres undefined)	i	i	i	i	i	nt	nt	nt	nt
CCOC(=O)c1c(S(=O)(=O)NCC2CCN(CCc3cccs3)CC2)c(C)n(C)c1C	i	i	i	i	i	nt	nt	nt	nt
O=C(NCc1ccco1)c1cc(-c2ccccc2)nc2ccccc12	i	i	i	i	i	nt	nt	nt	nt
Cc1ccc(S(=O)(=O)N(C)C)cc1NC(=O)c1cc(-c2ccncc2)nc2ccccc12	i	i	53.8	i	i	i	i	i	i
COc1ccc(C(O)c2nc(-c3cccc4cccnc34)cs2)cc1 (centres undefined)	i	nt	i	nt	nt	nt	nt	nt	nt
CC(=O)Nc1ccnn1C1CCN(C(=O)c2cccc(C)c2C)CC1	i	i	i	i	i	nt	nt	nt	nt
O=C(NCc1ccccc1)[C@H]1CCCN1	i	nt	i	nt	nt	nt	nt	nt	nt
O=C(CCc1c[nH]c2ccccc12)Nc1ccc(Nc2cccnc2)c(Br)c1	i	nt	71	nt	nt	31	i	i	i
Cc1ccccc1-c1cc(C(=O)NCc2cccc(Br)c2)n(CC2CC(c3cccnc3)=NO2)n1 (centres undefined)	i	i	69	i	i	26	i	i	i
CCOc1ccc2ncc(S(=O)(=O)c3ccccc3)c(N3CCC4(CC3)OCCO4)c2c1	i	i	49.1	i	i	i	i	i	i
O=C(Nc1nc(-c2cccs2)cs1)c1ccc(Cl)cc1	i	i	i	i	i	nt	nt	nt	nt
O=C(/C=C/c1ccccc1)Nc1cccc(C(=O)NCCCc2ccccc2)c1	i	nt	77	nt	nt	35	50	i	i
O=C(O)Cn1c(=O)c2c3c(sc2n(Cc2ccc(F)cc2)c1=O)CCCC3	i	i	i	i	i	nt	nt	nt	nt
CCNC(=S)NNC(=O)c1ccc(OC)cc1	i	i	i	i	i	nt	nt	nt	nt
Cc1ccc(C(=O)Nc2cccc(-c3ccc(N4CCOCC4)nn3)c2)cc1[N+](=O)[O-]	i	i	60	i	i	i	i	i	i
Cc1ccc(-c2nnnn2C2C/C(=N\NC(N)=S)C3OCC2O3)cc1 (centres undefined)	i	i	i	i	i	nt	nt	nt	nt
C[C@H](CO)N1C[C@H](C)[C@@H](CN(C)C(=O)Nc2ccc(C(C)(C)C)cc2)OCc2cn(nn2)CCCC1=O	i	nt	i	nt	nt	nt	nt	nt	nt
O=C1NC[C@@H](c2ccccc2)OC(=O)[C@H](Cc2ccc(F)cc2)C/C=C\C[C@@H]1CC(=O)N(CCO)Cc1ccccc1	i	i	66.6	i	i	i	i	i	i
CCN1CCN(c2ccc(NC(=O)c3cccc(OCc4ccccc4)c3)cc2)CC1	i	i	i	i	i	nt	nt	nt	nt
CN(c1ccc(OCC(=O)OCC(=O)c2c(N)n(C)c(=O)n(C)c2=O)cc1)S(=O)(=O)c1ccc2ccccc2c1	i	i	77	i	i	35	56	i	i
CCN1C(=O)C(CC(=O)Nc2ccc(OC)cc2)N(CCc2ccccc2F)C1=S (centres undefined)	i	i	75	i	i	31	i	i	i
SMILES	TAAR1 ag	OXTR potentiator	TAAR1 antag	V1aR counter	OXTR ag	TAAR1 nonsel count	TAAR1 antag conf	Ga16 ag counter	TAAR1 ag counter
COc1ccc(CNC(=O)COc2cc3c(c4oc(=O)cc(C)c24)CCC(C)(C)O3)cc1OC	i	i	61.7	i	i	22.7	i	i	i
O=C(NC1CCCc2ccccc21)C1CCC(CNS(=O)(=O)c2cccc3nsnc23)CC1 (centres undefined)	i	i	57.3	i	i	i	i	i	i
Oc1ccccc1OCCOc1ccccc1OCCOc1ccccc1O	i	i	79	i	i	35	55	i	i
O=C(CCN1C(=O)C2C3C=CC(C3)C2C1=O)NCCc1ccccc1 (centres undefined)	i	i	52.3	i	i	i	51.6	i	i
O=C(NCc1ccc(C(F)(F)F)cc1)c1ccc2c(c1)S(=O)(=O)c1ccccc1C2=O	i	i	i	i	i	nt	nt	nt	nt
COc1cccc(-c2cccc(NC(=O)C3CCN(Cc4ccon4)CC3)c2)c1	i	i	i	i	i	nt	nt	nt	nt
O=C(Cc1ccc(Br)cc1)Nc1ccccc1Sc1ccccc1	i	i	58	i	i	i	i	i	i
CC(C)(C)OC(=O)C[C@@H]1C/C=C\C[C@@H](CC(=O)N[C@@H](CO)Cc2ccccc2)C(=O)NC[C@@H](c2ccccc2)OC1=O	i	i	66.6	i	i	27.9	i	i	i
COc1ccccc1NS(=O)(=O)c1cc(NC(=O)C(C)(C)C)ccc1N1CCOCC1	i	i	72	i	i	29	58	i	i
O=C(C[C@@H]1C[C@@H]2c3cc(NC(=O)C4CCC4)ccc3O[C@@H]2[C@@H](CO)O1)NCc1ccc(Cl)cc1	i	nt	i	nt	nt	nt	nt	nt	nt
CCOc1ccc(N(C(C)C(=O)N/N=C(\C)c2cccc(NC(=O)c3ccccc3)c2)S(C)(=O)=O)cc1 (centres undefined)	i	i	54	i	i	29	i	i	i
O=C(COC(=O)c1ccc(-c2ccccc2)cc1)Nc1ccccc1-c1ccccc1	i	i	i	i	i	nt	nt	nt	nt
Cc1ccc(NC(=O)c2cc(C(C)(C)C)nn2Cc2ccccc2)cc1	i	i	61	i	i	24	i	i	i
COCc1cc(N2CCNC[C@H]2C)ccc1N1CCN(Cc2ccccc2)[C@H](C)C1	i	nt	i	nt	nt	nt	nt	nt	nt
